This is an account of results in ChEMBL document CHEMBL4270536, “Preparation, characterisation and biological evaluation of new N-phenyl amidobenzenesulfonates and N-phenyl ureidobenzenesulfonates inducing DNA double-strand breaks. Part 3. Modulation of ring A” (Eur J Med Chem, 2018).

For orientation: IC50 means the concentration that inhibits the measured activity by half.

Calls of active or inactive are those of the source. The calls are words filed in the database; no cut-off is given here.

Assay [1] relates to M21. Put plainly: Cell cycle arrest in human M21 cells assessed as accumulation at sub-G1 phase at 2 times IC50 after 24 hrs by DAPI staining based flow cytometry relative to control. In general terms: Flow cytometry measures light scatter and fluorescence of single cells or particles in a stream.
Assay [2] relates to M21. Put plainly: Cell cycle arrest in human M21 cells assessed as accumulation at G0/G1 phase at 2 times IC50 after 24 hrs by DAPI staining based flow cytometry relative to control.
Assay [3] has as its system M21. Description: Antiproliferative activity against human M21 cells after 48 hrs by SRB assay. It counts as functional, cell-based. As to conditions: M21, 48 h. The essentials: (§1)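 Cells grown in DMEM with 5% FBS at 37 C; seeded per well at 2.5 x 10^3 (HT-1080), 4.0 x 10^3 (HT-29), 3.0 x 10^3 (M21) or 2.5 x 10^3 (MCF7). Drugs from 40 mM DMSO stock, serial dilutions, final 100 µM to 78 nM, DMSO <0.5%.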

Assay [4] deals with M21. Put plainly: Induction of DNA damage in human M21 cells assessed as increase in gammaH2Ax level at 5 times IC50 after 24 hrs by immunofluorescence based epifluorescence microscopy. It counts as functional, cell-based. In outline: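 M21 cells (1 x 10^5) on fibronectin-coated (5 µg/mL, 1 h, 37 C) cover slides, 24 h attachment, then drug for 24 h; DMSO 0.25% in medium as control. Fixed with 3.7% formaldehyde, permeabilized with 0.1% saponin/3% BSA, mouse anti-H2AX pS139 (1:8000), DAPI nuclear stain; γH2AX foci imaged by epifluorescence microscopy.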

In assay [5] the test system is HT-1080. Description: Antiproliferative activity against human HT1080 cells after 48 hrs by SRB assay. It counts as functional, cell-based. As to conditions: HT-1080, 48 h. The essentials: as §1
In general terms: Sulforhodamine B stains cellular protein and so reports cell mass.

Assay [6] has as its system HT-29. Put plainly: Antiproliferative activity against human HT-29 cells after 48 hrs by SRB assay. It counts as functional, cell-based. As to conditions: HT-29, 48 h. The essentials: as §1
For assay [7], the system named is MCF7. Description: Antiproliferative activity against human MCF7 cells after 48 hrs by SRB assay. It counts as functional, cell-based. As to conditions: MCF7, 48 h. In outline:
as §1

Assay [8] in a line: Alkylating activity at DNA (unknown origin) after 90 mins by colorimetric NBP assay relative to chlorambucil. It counts as functional. In outline:
(§2)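 NBP alkylation kinetics (Bardos colorimetric method): 400 nmol drug in 1 mL ethanol mixed with 1 mL NBP (10% v/v in 95% ethanol), 1 mL 50 mM acetate buffer pH 4.3 and 1 mL ethanol, kept on ice, then heated at 80 C in shaking water bath; stopped on ice 5 min after 0, 30, 60, 90 min. Rate constant from linear regression of absorbance curve; chlorambucil as positive control.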

In assay [9] the test system is M21. Put plainly: Cell cycle arrest in human M21 cells assessed as accumulation at G2/M phase at 2 times IC50 after 24 hrs by DAPI staining based flow cytometry relative to control.
Assay [10] relates to M21. Description: Cell cycle arrest in human M21 cells assessed as accumulation at S phase at 2 times IC50 after 24 hrs by DAPI staining based flow cytometry relative to control.
A short description of assay [11]: Alkylating activity at DNA (unknown origin) after 90 mins by colorimetric NBP assay. It counts as functional. The essentials:
as §2

Assay [12] has as its system M21. Put plainly: Cell cycle arrest in human M21 cells assessed as accumulation at G0/G1 phase at 2 times IC50 after 24 hrs by DAPI staining based flow cytometry relative to control. It counts as functional. The essentials:
(§3)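 Flow cytometry in M21 cells seeded in six-well plates, allowed 24 h, then exposed 24 h to drug (2- or 5-fold IC50); DMSO 0.5% control. Trypsinized, PBS-washed, fixed in ice-cold EtOH, stained with 2 mg/mL DAPI in PBS; sub-G1, G0/G1, S and G2/M fractions measured on LSR II cytometer.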

Assay [13] deals with M21. Put plainly: Induction of DNA damage in human M21 cells assessed as increase in gammaH2Ax level at 5 times IC50 after 24 hrs by immunofluorescence based epifluorescence microscopy.
In assay [14] the test system is M21. Put plainly: Cell cycle arrest in human M21 cells assessed as accumulation at sub-G1 phase at 2 times IC50 after 24 hrs by DAPI staining based flow cytometry relative to control. It counts as functional. The essentials: as §3
Assay [15] relates to M21. Description: Cell cycle arrest in human M21 cells assessed as accumulation at G2/M phase at 2 times IC50 after 24 hrs by DAPI staining based flow cytometry relative to control. It counts as functional. In outline: as §3
In assay [16] the test system is M21. Put plainly: Cell cycle arrest in human M21 cells assessed as accumulation at S phase at 2 times IC50 after 24 hrs by DAPI staining based flow cytometry relative to control. It counts as functional. In outline: as §3

For `CCCNC(=O)Nc1ccc(S(=O)(=O)Oc2ccccc2I)cc1`, the Activity was 0.1% in assay [1], 62.6% in assay [2], 10.7% in assay [9] and 26.6% in assay [10]. For the same compound, the IC50 in [3] was found to be 5.4 µM; in assay [5] it was 0.7 µM; in assay [6], 6.8 µM; in assay [7] it was 2.9 µM. Further, the outcome in assay [4] was Active. The fold change (FC) in [8] turned out to be 13. In [11], this compound showed a K of 0.4 ×10⁻³ /s.
Regarding `CCCC(=O)Nc1ccc(S(=O)(=O)Oc2ccccc2I)cc1`, the Activity in assay [12] is 37%; in assay [14], 0.1%; in assay [15], 40.1%; in assay [16], 22.8%. Also, the IC50 in assay [3] was 9 µM; in assay [5] it was 2 µM; in [6], 11 µM; in assay [7] it was 9.7 µM. Moreover, the outcome in assay [13] was Active. In addition, the fold change (FC) in [8] stood at 60. For the same compound, the K in assay [11] came out at 0.088 ×10⁻³ /s.
With `CCNC(=O)Nc1ccc(S(=O)(=O)Oc2ccccc2I)cc1`, the Activity in assay [1] came out at 0.3%; in assay [2], 67.6%; in assay [9], 8.7%; in assay [10] it was 23.4%. In addition, the IC50 in [3] came out at 5.6 µM; in [5], 0.14 µM; in [6] it was 5.3 µM; in [7], 1.1 µM. The outcome in [4] was Active. The fold change (FC) in assay [8] was 42. Further, the K in assay [11] turned out to be 0.12 ×10⁻³ /s.
`CCC(=O)Nc1ccc(S(=O)(=O)Oc2ccccc2C(C)C)cc1`: the Activity was 39.6% in [12], 0.6% in [14], 15.4% in assay [15] and 44.4% in assay [16]. For the same compound, the half-maximal inhibitory concentration (IC50) in assay [3] turned out to be 11 µM; in [5], 2.1 µM; in assay [6], 7.4 µM; in assay [7], 11 µM. Besides, in assay [13], the outcome was Active. For the same compound, in assay [8], the fold change (FC) was determined as 17. In assay [11], this compound yielded a K of 0.31 ×10⁻³ /s.
Consider `CC(C)c1ccccc1OS(=O)(=O)c1ccc(NC(=O)CCCl)cc1`, for which the Activity in assay [12] is 33.7%; in assay [14] it was 0.1%; in assay [15], 30.6%; in assay [16] it was 35.6%. In addition, the IC50 in [3] is 14 µM; in assay [5] it was 6.5 µM; in assay [6] it was 16 µM; in [7], 9 µM. The outcome in assay [13] was Active. Further, the fold change (FC) in [8] came to 220. Besides, in [11], the K was found to be 0.024 ×10⁻³ /s.
Turning to `CCC(=O)Nc1ccc(S(=O)(=O)Oc2ccccc2I)cc1`, the Activity came out at 60.4% in [12], 0.2% in [14], 11.4% in assay [15] and 28% in [16]. The IC50 in assay [3] was found to be 11 µM; in assay [5], 7.2 µM; in assay [6] it was 11 µM; in assay [7], 8.1 µM. In addition, the result in [13] was Active. In assay [8], this compound yielded a fold change (FC) of 11. The K in assay [11] amounted to 0.49 ×10⁻³ /s.
Take `CCCCCNC(=O)Nc1ccc(S(=O)(=O)Oc2ccccc2C(C)C)cc1`: the Activity was found to be 0.3% in assay [1], 60.6% in [2], 26.9% in assay [9] and 12.2% in [10]. Besides, the IC50 in assay [3] was found to be 4.6 µM; in assay [5] it was 4.7 µM; in assay [6], 4.9 µM; in assay [7], 4 µM.
For `O=C(CCCl)Nc1ccc(S(=O)(=O)Oc2ccccc2I)cc1`, the Activity worked out at 27.5% in [12], 0.2% in assay [14], 37.4% in assay [15] and 34.9% in assay [16]. The IC50 came to 12 µM in assay [3], 4.2 µM in [5], 14 µM in assay [6] and 8.9 µM in assay [7]. In addition, in assay [13], the outcome was Active. In [8], this compound came in with a fold change (FC) of 84. The compound also displayed a K in [11] of 0.063 ×10⁻³ /s.
Regarding `O=C(NCC1CCCC1)Nc1ccc(S(=O)(=O)Oc2ccccc2I)cc1`, the Activity in [1] is given as 0.1%; in [2], 56.2%; in [9] it was 24.8%; in assay [10] it was 18.9%. The IC50 in assay [3] is 7.6 µM; in assay [5], 6.1 µM; in [6] it was 7.6 µM; in assay [7] it was 6.6 µM.
For the compound `CCCNC(=O)Nc1ccc(S(=O)(=O)Oc2ccccc2C(C)C)cc1`, the Activity in [1] was 0.3%; in [2], 64.6%; in assay [9] it was 10%; in [10], 25.1%. Besides, the IC50 in [3] worked out at 5.1 µM; in assay [5], 0.68 µM; in assay [6], 6.3 µM; in assay [7] it was 2.7 µM. The fold change (FC) in [8] is 200. The compound further showed a K in assay [11] of 0.027 ×10⁻³ /s.
For the compound `O=C(NCCCl)Nc1ccc(S(=O)(=O)Oc2ccccc2I)cc1`, the Activity in assay [1] is 0.1%; in assay [2], 56.8%; in [9] it was 12.2%; in assay [10] it was 30.9%. In assay [8], this compound came in with a fold change (FC) of 75. The same compound registered a K in assay [11] of 0.071 ×10⁻³ /s.
On to `CC(C)c1ccccc1OS(=O)(=O)c1ccc(NC(=O)NCCCCl)cc1`, for which the Activity is 0.8% in assay [1], 43.4% in assay [2], 17.2% in assay [9] and 38.6% in [10]. The IC50 stood at 9.3 µM in [3], 2.7 µM in assay [5], 6.9 µM in [6] and 7.4 µM in assay [7]. In addition, the result in assay [4] was Active. This compound registered a fold change (FC) in [8] of 160. For the same compound, the K in assay [11] is 0.033 ×10⁻³ /s.
For `O=C(Nc1ccc(S(=O)(=O)Oc2ccccc2I)cc1)NC1CC1`, the Activity in assay [1] amounted to 0.1%; in [2], 61.5%; in assay [9] it was 11.5%; in assay [10], 26.9%. Besides, the IC50 was determined as 11 µM in assay [3], 1.3 µM in [5], 14 µM in assay [6] and 7.4 µM in assay [7].
Regarding `CCCC(=O)Nc1ccc(S(=O)(=O)Oc2ccccc2C(C)C)cc1`, the Activity was 40% in assay [12], 0.7% in assay [14], 15.5% in assay [15] and 43.8% in [16]. Further, the concentration for half-maximal inhibition (IC50) is 6.1 µM in assay [3], 0.95 µM in assay [5], 4.9 µM in assay [6] and 6.6 µM in assay [7]. The outcome in assay [13] was Active. Further, in [8], the fold change (FC) came out at 14. For the same compound, the K in assay [11] is 0.37 ×10⁻³ /s.
On to `CC(C)c1ccccc1OS(=O)(=O)c1ccc(NC(=O)C(C)(C)C)cc1`, for which the Activity in assay [12] is recorded as 36.7%; in assay [14], 0.4%; in assay [15], 16%; in [16], 46.9%. Besides, the IC50 in [3] was found to be 6.2 µM; in [5] it was 11 µM; in assay [6], 15 µM; in [7], 6.5 µM. In addition, in assay [13], the result was Active. In addition, the fold change (FC) in [8] was found to be 780. The same compound had a K in [11] of 0.007 ×10⁻³ /s.
In the case of `O=C(NCCCCl)Nc1ccc(S(=O)(=O)Oc2ccccc2I)cc1`, the Activity is 0.1% in assay [1], 54.4% in assay [2], 13.5% in [9] and 32% in [10]. The IC50 in [3] turned out to be 4.6 µM; in [5], 2.8 µM; in [6], 9.6 µM; in assay [7] it was 7.6 µM. Also, the outcome in assay [4] was Active. In assay [8], this compound returned a fold change (FC) of 44. This compound had a K in assay [11] of 0.12 ×10⁻³ /s.
